Like-named read-outs stand apart in the source and are kept apart here.
What was measured:
[1] = type: in vivo, Japanese subjects (human); details: single oral 150 mg; for Tmax: both, human, plasma, po, 150 mg, median tmax
Summary of the method: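 Renal groups by eGFR from the Japanese creatinine equation. Overnight-fasted subjects received one 150 mg tablet with 150 mL water on Day 1 morning, with no water from 1 h before to 1 h after. Blood was drawn predose, then 0.25–12 h and at 24, 36, 48, 60 and 72 h. Plasma (25 µL) was assayed by validated LC–MS/MS (LLOQ 0.25 ng/mL; linear 0.25–500 ng/mL). AUCinf was regressed on eGFR as a fixed effect.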

[2] = Safety assessment; type: in vivo, Japanese subjects (human); details: single oral 150 mg
Summary of the method: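 After an overnight fast, a single oral 150 mg tablet was given. Monitoring covered TEAEs, supine BP and pulse, axillary temperature, haematology, biochemistry, urinalysis and 12-lead ECG up to 7 days post-dose, with follow-up 7 (± 2) days after discharge. TEAEs were coded in MedDRA v17.1. The investigator assigned causality and graded severity by CTCAE v4.0.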

[3] = cited from earlier work; for mean urinary excretion: healthy volunteers
[4] = cited from earlier work

| Structure (SMILES) | Tmax ([1]; across the renal function groups, fasting conditions) [h] | Tmax ([1]; renal impairment groups, fasting) [h] | linear regression of AUCinf, CL/F and eGFR across the renal function groups [1] | death, serious TEAE or TEAE leading to withdrawal of treatment ([2]; all 31 subjects) | ECG results ([2]; all subjects, day of admission and post-dose time points) | intensity of TEAEs ([2]; both TEAEs (headache, ALT increased)) | vital sign measurements, mean changes from baseline [2] | mean urinary excretion ([3]; after 2 weeks of multiple dosing) | median tmax ([3]; healthy subjects, fed conditions) [h] | mean urinary excretion ([3]; single oral dose) | AUC increase compared with subjects with normal renal function ([4]; mild renal impairment) [fold] | Cmax increase compared with subjects with normal renal function ([4]; mild renal impairment) [fold] | AUC increase compared with subjects with normal renal function ([4]; moderate renal impairment) [fold] | Cmax increase compared with subjects with normal renal function ([4]; moderate renal impairment) [fold] | AUC increase compared with subjects with normal renal function ([4]; severe renal impairment) [fold] | Cmax increase compared with subjects with normal renal function ([4]; severe renal impairment) [fold] |
| --- | --- | --- | --- | --- | --- | --- | --- | --- | --- | --- | --- | --- | --- | --- | --- | --- |
| NC(=O)c1cnc2[nH]ccc2c1N[C@@H]1[C@@H]2CC3C[C@H]1C[C@@](O)(C3)C2 [Peficitinib] | 1.5 to 1.75 | 1.5 | no statistically significant slopes | No death, serious TEAE or TEAE leading to withdrawal of treatment was reported | normal | mild | No clinically significant mean changes from baseline | 15–17% | 4 | 9–15 % of dose | – | – | – | – | – | – |
| CCS(=O)(=O)N1CC(CC#N)(n2cc(-c3ncnc4[nH]ccc34)cn2)C1 [baricitinib] | – | – | – | – | – | – | – | – | – | – | 1.41 | 1.16 | 2.22 | 1.46 | 4.05 | 1.40 |
